Assay results as given in ChEMBL document CHEMBL5053511, “Discovery of a Novel BCL-XL PROTAC Degrader with Enhanced BCL-2 Inhibition” (J Med Chem, 2021).
Calls of active or inactive are those of the source. No cut-off for these calls is given here.

Key:
[1] = target: T1, von Hippel-Lindau disease tumor suppressor/Bcl-2-like protein 1 (Homo sapiens, UniProt Q07817+P40337); assay: Protac activity at VHL/BCL-XL in human MOLT-4 cells assessed as induction of BCL-XL degradation at 10 uM pretreated with VHL-032 followed by compound treatement measured after 12 hrs by Western blot analysis; type: cell-based
In short: (§1)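 MOLT-4 cells were pretreated with 10 µM VHL-032 or 1 µM MG-132, followed by 12 h compound treatment. BCL-XL and β-actin were immunoblotted; blots representative of three experiments.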
Target sequence in this assay (P40337 whole entry, looked up): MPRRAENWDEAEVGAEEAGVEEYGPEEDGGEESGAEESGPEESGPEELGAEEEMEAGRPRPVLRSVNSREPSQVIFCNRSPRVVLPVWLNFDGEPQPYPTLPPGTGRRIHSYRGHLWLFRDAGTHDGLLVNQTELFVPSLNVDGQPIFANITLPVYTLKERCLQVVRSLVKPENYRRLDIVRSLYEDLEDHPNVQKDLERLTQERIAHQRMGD
Target sequence in this assay (Q07817 whole entry, looked up): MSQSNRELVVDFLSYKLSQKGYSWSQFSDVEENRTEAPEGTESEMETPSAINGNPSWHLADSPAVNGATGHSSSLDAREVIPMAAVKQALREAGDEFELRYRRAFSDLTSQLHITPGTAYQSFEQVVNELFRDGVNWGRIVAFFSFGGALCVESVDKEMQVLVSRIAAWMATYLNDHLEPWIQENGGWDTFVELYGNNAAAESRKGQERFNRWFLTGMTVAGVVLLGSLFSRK

[2] = target: T1, von Hippel-Lindau disease tumor suppressor/Bcl-2-like protein 1; assay: Protac activity at VHL/BCL-XL in human MOLT-4 cells assessed as induction of BCL-XL degradation at 10 uM pretreated with MG-132 followed by compound treatement measured after 12 hrs by Western blot analysis; type: cell-based; in short: as §1
Target sequence in this assay (P40337 whole entry, looked up): as the sequence (P40337 whole entry, looked up) above
Target sequence in this assay (Q07817 whole entry, looked up): as the sequence (Q07817 whole entry, looked up) above

[3] = target: T1, von Hippel-Lindau disease tumor suppressor/Bcl-2-like protein 1; assay: Protac activity at VHL/BCL-XL in human MOLT-4 cells assessed as induction of BCL-XL degradation at 100 nM measured up to 72 hrs by Western blot analysis; type: cell-based
In short: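 MOLT-4 cells were treated with 100 nM for a series of times. For washout, cells were treated for 16 h and sampled at times after compound removal. BCL-XL and β-actin were immunoblotted.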
Target sequence in this assay (P40337 whole entry, looked up): as the sequence (P40337 whole entry, looked up) above
Target sequence in this assay (Q07817 whole entry, looked up): as the sequence (Q07817 whole entry, looked up) above

[4] = target: T1, von Hippel-Lindau disease tumor suppressor/Bcl-2-like protein 1; assay: Protac activity at VHL/BCL-XL in human platelets assessed as decrease in BCL-XL protein level at up to […] measured after 16 hrs by Western blot analysis; settings: Platelet
In short: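 Washed human platelets were treated for 16 h at a range of concentrations, and BCL-XL was measured by western blotting.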
Target sequence in this assay (P40337 whole entry, looked up): as the sequence (P40337 whole entry, looked up) above
Target sequence in this assay (Q07817 whole entry, looked up): as the sequence (Q07817 whole entry, looked up) above

Platelet = assay: Cytotoxicity against platelets in human PRP assessed as reduction in cell viability measured after 48 hrs by MTS assay; type: cell-based
In short: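 Washed human platelets from PRP were kept in HEPES Tyrode's buffer with 1 µM PGE1 and 0.2 units/mL apyrase at 2×10^8/mL.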

[5] = target: T1, von Hippel-Lindau disease tumor suppressor/Bcl-2-like protein 1; assay: Protac activity at VHL/BCL-XL in human MOLT-4 cells assessed as decrease in BCL-XL protein level by densitometric analysis; type: cell-based
In short: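 MOLT-4 or RS4;11 cells were treated at a range of concentrations for 16 h. BCL-XL was immunoblotted with β-actin loading control, and band densitometry was normalised to β-actin. Mean ± SD of three independent experiments in triplicate.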
Target sequence in this assay (Q07817 whole entry): as the sequence (Q07817 whole entry, looked up) above
Target sequence in this assay (P40337 whole entry): as the sequence (P40337 whole entry, looked up) above

MOLT-4 [6] = assay: Induction of apoptosis in human MOLT-4 cells assessed as […] in cleaved caspase-3 level at up to 1000 nM measured after 16 hrs by immunoblotting analysis; type: functional, cell-based
In short: (§2)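 MOLT-4 cells were treated at a range of concentrations for 16 h. Lysates were immunoblotted for cleaved and full caspase-3, cleaved and full PARP, and β-actin; blots representative of three experiments.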

MOLT-4 [7] = assay: Induction of apoptosis in human MOLT-4 cells assessed as […] in full caspase-3 level at up to 1000 nM measured after 16 hrs by immunoblotting analysis; type: functional, cell-based; in short: as §2
MOLT-4 [8] = assay: Induction of apoptosis in human MOLT-4 cells assessed as early apoptotic cells at 10 nM measured after 48 hrs by annexinV-FITC/propidium iodide staining based flow cytometry (reference value: 2%); type: functional
MOLT-4 [9] = assay: Induction of apoptosis in human MOLT-4 cells assessed as late apoptotic cells at 10 nM measured after 48 hrs by annexinV-FITC/propidium iodide staining based flow cytometry (reference value: 1%); type: functional
MOLT-4 [10] = assay: Induction of apoptosis in human MOLT-4 cells assessed as early apoptotic cells at 10 nM measured after 48 hrs in presence of QVD by annexinV-FITC/propidium iodide staining based flow cytometry (reference value: 2%); type: functional
MOLT-4 [11] = assay: Induction of apoptosis in human MOLT-4 cells assessed as late apoptotic cells at 10 nM measured after 48 hrs in presence of QVD by annexinV-FITC/propidium iodide staining based flow cytometry (reference value: 1%); type: functional
Bcl-2-like protein 1 = Bcl-2-like protein 1 (Homo sapiens, UniProt Q07817); assay: Displacement of biotin-tagged LWAAQRYGRELRRMSDEFEGSFKGL from human BCL-XL expressed in Escherichia coli measured after 2 hrs by AlphaScreen assay
Sequence of Bcl-2-like protein 1 (Q07817 whole entry): as the sequence (Q07817 whole entry, looked up) above
In short: (§3)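 AlphaScreen displacement, run with or without VCB. Anti-His acceptor beads were added for 1 h at room temperature, then streptavidin donor beads for 30 min in the dark. Ki was fitted by one-site competitive model from peptide concentration and measured Kd values; reported as mean ± SD of at least two experiments in triplicate.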

[12] = target: Apoptosis regulator Bcl-2 (Homo sapiens, UniProt P10415); assay: Displacement of biotin-tagged MRPEPATIAQELRRIGDEFNA from C-terminal His-tagged human BCL-2 (1` to 211 residues) expressed in Escherichia coli measured after 2 hrs by AlphaScreen assay; in short: as §3
Sequence of Apoptosis regulator Bcl-2 (P10415 whole entry, the tested form may be a part): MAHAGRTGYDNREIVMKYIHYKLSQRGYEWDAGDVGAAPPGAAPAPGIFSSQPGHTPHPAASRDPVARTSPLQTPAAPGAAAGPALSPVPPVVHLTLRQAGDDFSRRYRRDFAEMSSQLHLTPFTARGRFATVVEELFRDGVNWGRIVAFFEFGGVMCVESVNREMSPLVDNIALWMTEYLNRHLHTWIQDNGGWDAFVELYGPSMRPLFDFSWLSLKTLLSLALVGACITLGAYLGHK

[13] = Binding affinity to human BCL-XL expressed in Escherichia coli/recombinant human VHL (54 to end residues) fused to human N-terminal GST-tagged elongin-C/elongin -B/N-terminal His-tagged CUL2/Rbx1 expressed in baculovirus infected Sf21 insect cells measured after 2 hrs by AlphaScreen assay
In short: as §3, with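 “VCB. Biotin-Bim (80 nM, for BCL-2) or biotin-Bad (16 nM, for BCL-XL) was combined with serially diluted compound and 6×His protein in 25 mM HEPES pH 7.5, 100 mM NaCl, 0.1% BSA, 0.005% Tween 20.” for “VCB.”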

[14] = Binding affinity to C-terminal His-tagged human BCL-2 (1 to 211 residues) expressed in Escherichia coli/recombinant human VHL (54 to end residues) fused to human N-terminal GST-tagged elongin-C/elongin -B/N-terminal His-tagged CUL2/Rbx1 expressed in baculovirus infected Sf21 insect cells measured after 2 hrs by AlphaScreen assay
In short: as §3, with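 “VCB. Biotin-Bim (80 nM, for BCL-2) or biotin-Bad (16 nM, for BCL-XL) was combined with serially diluted compound and 6×His protein in 25 mM HEPES pH 7.5, 100 mM NaCl, 0.1% BSA, 0.005% Tween 20.” for “VCB.”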

[15] = target: T2, von Hippel-Lindau disease tumor suppressor/Apoptosis regulator Bcl-2 (Homo sapiens) (UniProt P10415+P40337); assay: Binding affinity to Halo-tagged VHL/HiBiT-tagged BCL-2 (unknown origin) expressed in HEK293T cells assessed as ternary complex formation at up to 100000 nM measured after 6 hrs by NanoBRET assay; type: cell-based
T2 sequence (P10415 whole entry, looked up): as the sequence (P10415 whole entry, the tested form may be a part) above
T2 sequence (P40337 whole entry, looked up): as the sequence (P40337 whole entry, looked up) above
In short: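 NanoBRET in live HEK 293T cells. Cells were transfected with HaloTag-VHL (1 µg), HiBit-BCL-XL or HiBit-BCL-2 (10 ng) and LgBit (10 ng). After 24 h they were seeded at 2×10^4 per well in Opti-MEM with 4% FBS, with or without HaloTag 618 ligand, and held overnight. Serial compound doses were given for 6 h at 37 °C, then Nano-Glo substrate was added and mBRET ratios read. Mean ± s.e.m. of two experiments in triplicate.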

RS4-11 = assay: Cytotoxicity against human RS4-11 cells assessed as reduction in cell viability measured after 48 hrs in presence of VHL-032 by MTS assay; type: functional, cell-based; settings: RS4-11, 48 h
In short: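 RS4;11 cells were pretreated with 10 µM VHL-032, then exposed to compound for 48 h. Viability was read by MTS; three independent experiments in triplicate.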

[16] = target: T1, von Hippel-Lindau disease tumor suppressor/Bcl-2-like protein 1; assay: Binding affinity to VHL/ BCL-XL in human RS4-11 cells assessed as ternary complex formation at up to 300 nM measured after 12 hrs by immunoprecipitation assay; type: cell-based
Target sequence in this assay (P40337 whole entry, looked up): as above
Target sequence in this assay (Q07817 whole entry, looked up): as the sequence (Q07817 whole entry, looked up) above

[17] = target: T2, von Hippel-Lindau disease tumor suppressor/Apoptosis regulator Bcl-2 (Homo sapiens); assay: Binding affinity to VHL/BCL-2 in human RS4-11 cells assessed as ternary complex formation at up to 300 nM measured after 12 hrs by immunoprecipitation assay; type: cell-based

Activity [1]: inactive | Activity [2]: inactive | Activity [3]: Active | Activity [4]: inactive | DC50 [5]: 14.3 nM | Ki (Bcl-2-like protein 1): 2.59 nM | Kd [12]: 1.22 nM | Activity [15]: Active | Activity [16]: Active | Activity [17]: Active
Structure (SMILES): Cc1ncsc1-c1ccc([C@H](C)NC(=O)[C@@H]2C[C@@H](O)CN2C(=O)[C@@H](NC(=O)CCCCCCCCC(=O)NC[C@]2(C)CCC(c3ccc(Cl)cc3)=C(CN3CCN(c4ccc(C(=O)NS(=O)(=O)c5ccc(N[C@H](CCN6CCOCC6)CSc6ccccc6)c(S(=O)(=O)C(F)(F)F)c5)cc4)CC3)C2)C(C)(C)C)cc1
IC50 (Platelet): 950 nM | Activity (MOLT-4 [6]): Active | Activity (MOLT-4 [7]): Active | Activity (MOLT-4 [8]): 25% | Activity (MOLT-4 [9]): 21% | Activity (MOLT-4 [10]): 1% | Activity (MOLT-4 [11]): 13% | Kd [13]: 0.65 nM | Kd [14]: 0.53 nM | IC50 (RS4-11): 209 nM
